{"source": "ChEMBL document CHEMBL1158730", "about": "“Sesquiterpenoids from Pulicaria canariensis and their cytotoxic activities” (J Nat Prod, 2005)", "type_in_all_cases": "functional, cell-based", "key": {"HL-60 [1]": {"test_system": "HL-60", "experiment": "Cytotoxicity against human HL60 cells by MTT assay", "procedure,_shortened": "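HL-60 cells grown in suspension in RPMI-1640 with 10% heat-inactivated FBS, penicillin 100 units/mL and streptomycin 100 μg/mL, at 37 °C in humidified 95% air/5% CO2. Density kept below 1 × 10^6 cells/mL. Viability read by MTT; IC50 (μM) given as mean ± spread.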"}, "HL-60 [2]": {"test_system": "HL-60", "experiment": "Induction of apoptosis in human HL60 cells assessed as nuclear chromatin condensation by Hoechst 33258 based fluorescent microscopy", "procedure,_shortened": "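HL-60 cells cultured 12 h without or with the indicated doses, then stained with Hoechst 33258. Condensed/fragmented chromatin scored by fluorescence microscopy as the percentage of apoptotic cells. Etoposide 10 μM as positive control. Points are the average (±SE) of triplicates from a representative experiment.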"}, "HL-60 [3]": {"test_system": "HL-60", "experiment": "Induction of apoptosis in human HL60 cells assessed as accumulation […] at 30 uM after 12 hrs by flow cytometry", "procedure,_shortened": "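HL-60 cells incubated at 30 μM for 12 h. DNA content analysed by flow cytometry to follow the diploid-to-hypodiploid shift and the cell-cycle phase distribution.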"}, "HL-60 [4]": {"test_system": "HL-60", "experiment": "Induction of apoptosis in human HL60 cells assessed as activation of caspase 3 after 12 hrs", "procedure,_shortened": "(§1)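 HL-60 cells exposed to increasing concentrations for 12 h, then harvested. Cytosolic or total lysates assayed with colorimetric substrates, DEVD-pNA for caspase-3 and IETD-pNA for caspase-8. Activity expressed as x-fold over untreated control. A representative experiment run in duplicate.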"}, "HL-60 [5]": {"test_system": "HL-60", "experiment": "Induction of apoptosis in human HL60 cells assessed as activation of caspase 8 at after 12 hrs", "procedure,_shortened": "as §1"}, "HL-60 [6]": {"test_system": "HL-60", "experiment": "Induction of apoptosis in human HL60 cells assessed as cleavage of PARP-1 after 12 hrs by Western blot analysis", "procedure,_shortened": "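HL-60 cells treated for 12 h at the indicated concentrations. Total lysates immunoblotted with a PARP-1 monoclonal antibody that detects the native 116 kDa and cleaved 85 kDa forms. Etoposide 10 μM served as positive control.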"}}, "note": "The source made the active and inactive calls. No cut-off for these calls is given here."}
{"molecule": "CC(=O)OC/C1=C/CC[C@@]2(C)O[C@@H]2[C@@H](OC(C)=O)[C@@H](C(C)C)[C@H](OC(C)=O)C1", "values": [{"measurement": "IC50", "setting": "HL-60 [1]", "value": 298, "unit": "µM"}]}
{"molecule": "CC(=O)O[C@@H]1/C=C(\\C)CC[C@H]2O[C@@]2(C=O)C[C@@H](OC(C)=O)[C@@H]1C(C)C", "note": "[PULICANARAL A]", "values": [{"measurement": "IC50", "setting": "HL-60 [1]", "value": 115, "unit": "µM"}]}
{"molecule": "CC(=O)O[C@H]1[C@@H](C(C)C)[C@H](OC(C)=O)C[C@]2(C=O)O[C@@H]2CC[C@@]2(C)O[C@@H]12", "note": "[PULICANARAL B]", "values": [{"measurement": "IC50", "setting": "HL-60 [1]", "value": 264, "unit": "µM"}]}
{"molecule": "C=C1CC[C@@H](C(C)C)[C@H]2[C@@H]1CC[C@@H]2C(=O)CO", "note": "[PULIOPLOPANONE A]", "values": [{"measurement": "IC50", "setting": "HL-60 [1]", "value": 242, "unit": "µM"}]}
{"molecule": "C=C1CC/C=C(/COC(C)=O)C[C@@H](OC(C)=O)[C@H](C(C)C)[C@H](OC(C)=O)C1=O", "note": "[TRIACETOXY PULICANONE]", "values": [{"measurement": "IC50", "setting": "HL-60 [1]", "value": 20, "unit": "µM"}, {"measurement": "Activity", "setting": "HL-60 [2]", "value": "Dose-dependent effect"}, {"measurement": "Activity", "setting": "HL-60 [3]", "value": "Active"}, {"measurement": "Activity", "setting": "HL-60 [4]", "value": "Active"}, {"measurement": "Activity", "setting": "HL-60 [5]", "value": "Active"}, {"measurement": "Activity", "setting": "HL-60 [6]", "value": "Active"}]}
